Tn6 DDE FP – disrupts Tn6 cyclic peptide binding to fibrin D-Dimer-E complex; inhibition, % at 8.3 µM; Fibrin DD(E) TRITC-Tn6 fluorescence polarization displacement; 370,000 compounds, 0.21% hits;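 active means inhibition above a per-campaign cutoff: mean of compounds within control limits plus 3 SD, cut at about 15% in these data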;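 further: 0% = median of all compound wells on the plate and 100% = blocking peptide control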
UHRF1 binding – UHRF1 methyl-DNA binding inhibition; inhibition, % at 4.4 µM; UHRF1 binding to methylated oligo, TR-FRET; Q96T88; 370,000 compounds, 0.75% hits; in the data active means inhibition above about 21%;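 further: UHRF1 SRA domain binding a hemimethylated CpG hairpin DNA probe; 0% = median of test compound wells and 100% = reference inhibitor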
Target sequence (Q96T88 whole entry, looked up, the tested form may be a part): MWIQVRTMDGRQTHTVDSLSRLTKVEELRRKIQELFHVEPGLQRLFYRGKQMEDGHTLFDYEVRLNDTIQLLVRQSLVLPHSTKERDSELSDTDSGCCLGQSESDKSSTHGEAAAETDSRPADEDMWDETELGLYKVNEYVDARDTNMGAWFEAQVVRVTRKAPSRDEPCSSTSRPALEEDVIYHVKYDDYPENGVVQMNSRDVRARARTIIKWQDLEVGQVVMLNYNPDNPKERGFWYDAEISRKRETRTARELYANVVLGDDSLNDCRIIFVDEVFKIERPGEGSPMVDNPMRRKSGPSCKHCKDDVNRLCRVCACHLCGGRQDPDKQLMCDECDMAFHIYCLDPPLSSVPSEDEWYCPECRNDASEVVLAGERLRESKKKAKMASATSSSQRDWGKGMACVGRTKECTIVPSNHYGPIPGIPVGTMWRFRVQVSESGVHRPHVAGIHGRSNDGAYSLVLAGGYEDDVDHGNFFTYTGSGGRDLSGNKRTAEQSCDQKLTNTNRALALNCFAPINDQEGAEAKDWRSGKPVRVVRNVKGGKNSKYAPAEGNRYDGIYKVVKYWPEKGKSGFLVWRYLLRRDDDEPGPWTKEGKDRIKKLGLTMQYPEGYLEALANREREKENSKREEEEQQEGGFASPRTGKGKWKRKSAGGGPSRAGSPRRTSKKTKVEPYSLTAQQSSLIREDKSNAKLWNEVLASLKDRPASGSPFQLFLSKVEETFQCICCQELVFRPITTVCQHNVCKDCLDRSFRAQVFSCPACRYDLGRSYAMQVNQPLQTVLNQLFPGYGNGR
DDE Tn7 FP inh – inhibitors of Tn7 peptide binding to human fibrin DD(E); 370,000 compounds, 0.13% hits; inhibition, % at 8.3 µM; FP displacement of FITC-Tn7 peptide from fibrin DD(E); 0% = median of compound wells per plate; P02675;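 active means inhibition above the mean of compounds falling within the control limits plus 3 SD of them, cut at about 14% in these data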;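 further: 0% = plate median of compound wells and 100% = 10 µM Aha-Tn7 peptide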
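Test system: human clot-derived fibrin DD(E) complex / Quantity: 2 µM final DD(E) protein / Incubation: 10 min plus 3 h, room temperature / Measured by: fluorescence polarization / Benchmarks: high control of 10 µM Aha-Tn7 peptide / Replicates: singlicate testing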
TDP2 absorb – TDP2 (human) inhibition, absorbance primary screen | 370,000 compounds, 0.34% hits | recombinant TDP2, T5PNP hydrolysis, p-nitrophenol absorbance 415 nm | inhibition, % at 12.8 µM | O95551 | AID 720702;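 active means inhibition above the mean of all tested compounds plus 3 SD, set per campaign, cut at about 25% in these data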;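 further: 0% = DMSO with enzyme and 100% = buffer with substrate but no TDP2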
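System: recombinant human TDP2 / Amount: 120 nM TDP2 per well / Also added: 5 mM T5PNP chromogenic substrate / Doses: 12.8 µM single point, 1% DMSO / Incubation: 2 h at 37 °C / Detection: p-Nitrophenol epi absorbance / Evaluation: % inhibition relative to enzyme-containing and enzyme-free wells / Repeats: singlicate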
LEDGF integ inh – blocks HIV-1 LEDGF/p75-dependent DNA integration | 370,000 compounds, 0.64% hits | TR-FRET IN-LEDGF/p75 DNA integration, Eu/Cy5 | inhibition, % at 3.7 µM;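 active means inhibition above the screen-wide mean plus 3 SD, cut at about 13% in these data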;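 further: signal is the Cy5 over europium emission ratio at 671 and 618 nm; 0% = plate median of compound wells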
MBD2 DNA inh – inhibitors of human MBD2 binding to methylated oligonucleotide; Q9UBB5; TR-FRET; inhibition, % at 4.4 µM; 370,000 compounds, 0.31% hits; AID 686964; in the data active means inhibition above about 13%
UHRF1 DNA bind – UHRF1 methyl-oligo binding inhibition as MBD2 counter-screen; shares compounds with MBD2 DNA inh; UHRF1 binding to methylated oligonucleotide, TR-FRET; inhibition, % at 4.4 µM; 1,000 compounds, 25% hits; in the data active means inhibition above about 21%;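 further: UHRF1 SRA domain binding a labeled hemimethylated CpG hairpin DNA; 0% = vehicle only and 100% = reference inhibitor with vehicle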
MBD2 DBD conf – MBD2-DBD methyl-DNA binding inhibition, TR-FRET confirmation; inhibition, % at 4.4 µM; 1,000 compounds, 26% hits; shares compounds with MBD2 DNA inh; TR-FRET MBD2-DBD binding to methylated oligonucleotide
TDP2 inh conf – confirmation of human TDP2 inhibitors | shares compounds with TDP2 absorb | recombinant human TDP2, absorbance read-out | inhibition, % at 12.8 µM | 1,100 compounds, 22% hits | AID 743263; in the data active means inhibition above about 25%;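 further: 0% = vehicle with enzyme and 100% = no enzyme buffer only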
IN multimer up – activates HIV-1 integrase multimerization in LEDGF counter-screen | shares compounds with LEDGF integ inh | TR-FRET HIV-1 integrase multimerization, biochemical | activation, % at 7.7 µM | 2,000 compounds, 17% hits; in the data active means activation above about 8.9%
TRFRET interf – TR-FRET optical interference, LEDGF/p75 integration counter-screen | 2,000 tested, under 10 active | inhibition, % at 7.7 µM | TR-FRET optical interference counterscreen, HIV-1 IN multimerization | shares compounds with LEDGF integ inh;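 active means inhibition above the mean over all tested compounds plus 3 SD, which no compound reached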;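 further: 0% = integrase with antibodies and DMSO and 100% = antibodies without integrase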
LEDGF integ conf – LEDGF/p75-dependent HIV-1 integration inhibition, confirmation | shares compounds with LEDGF integ inh | TR-FRET LEDGF/p75-dependent HIV-1 integration, biochemical | inhibition, % at 3.7 µM | 2,000 compounds, 36% hits | AID 1053136
* hit, by the source's call; . = not tested or not shown. Most compounds without a hit are left out; they make up all but 1.9% or so of the library. Unless noted, no stated cut-off is given here; in the data, active means inhibition above about 14%; inactive means the rest.

SMILES | Tn6 DDE FP | UHRF1 binding | DDE Tn7 FP inh | TDP2 absorb | LEDGF integ inh | MBD2 DNA inh | UHRF1 DNA bind | MBD2 DBD conf | IN multimer up | TRFRET interf | LEDGF integ conf | others
Cc1nc(S/C(=C\c2ccc(-c3ccc(C(=O)O)c(Cl)c3)o2)C(=O)O)n[nH]1 | -6 | 88* | -6 | 15 | 60* | 27* | 53* | 10 | 18* | -92 | 32*
O=C(O)c1ccc(-n2cccc2/C=C2/SC(=O)N(CC(=O)N3CCCC3)C2=O)cc1 | 5 | 76* | 5 | 12 | 36* | 44* | 85* | 49* | 16* | -80 | 36*
CCOC(=O)[C@]12CCC=C1N(CCC1=CCCCC1)C(=O)[C@H](CC(=O)N1CCC(c3ccccc3)CC1)C2 | -4 | 1 | 4 | -4 | -1 | 5 | . | . | . | . | .
Cc1[nH]c2ccccc2c1CC(=O)Nc1ccc(N(C)c2cccnc2)c(-c2ccc(F)c(F)c2)c1 | -5 | 0 | 4 | 3 | -5 | 3 | . | . | . | . | .
CCn1c(C)nc2cc(C(=O)N/N=C/c3ccc(O)c(O)c3O)ccc21 | -8 | 19 | 2 | -10 | 73* | 16* | 3 | 2 | 52* | -264 | 70*
CC[C@H](C)[C@H]1CNC(=O)C(=O)N1CC1CCN(CCc2ccc(Cl)c(Cl)c2)CC1 | 5 | -2 | 9 | 6 | -2 | -3 | . | . | . | . | .
CC1(C)CC(=O)C(N=Nc2cc(C(F)(F)F)ccc2Cl)=C(O)C1 | -6 | 3 | -6 | 2 | 1 | 5 | . | . | . | . | .
Cc1c(F)cccc1NC(=O)CCC(=O)O | 1 | -1 | -3 | 1 | 1 | 0 | . | . | . | . | .
O=C(O)c1cccc(-n2cccc2/C=C\[N+](=O)[O-])c1 | 1 | 58* | -9 | 18 | 32* | 17* | 26* | 3 | 3 | -15 | 6
CCN(C[C@H]1N[C@@](C)(C(=O)OC)[C@H]2C(=O)N(C)C(=O)[C@@H]12)S(=O)(=O)c1ccccc1 | 10 | 0 | 6 | 7 | -2 | 0 | . | . | . | . | .
Cc1cc(N2CCN(C(=O)OC(C)(C)C)C[C@@H]2C)ccc1N1C[C@@H](C)O[C@@H](C)C1 | -6 | -4 | -8 | 1 | 3 | 2 | . | . | . | . | .
CC(=O)N1CCSc2ccc(S(=O)(=O)NCCc3ccc(C)cc3)cc21 | -2 | 0 | -4 | 5 | -5 | -1 | . | . | . | . | .
COC(=O)C1=C(C)N(C)C(=NCc2ccccc2C(F)(F)F)NC1CCc1ccccc1 (centres undefined) | 2 | 1 | -14 | -2 | 1 | -3 | . | . | . | . | .
CCOc1cc(N2CCOCC2)c(OCC)cc1NC(C)C(=O)N1CCN(CC)CC1 (centres undefined) | 8 | 91* | 2 | 45* | 63* | 51* | 1 | -3 | 2 | -10 | 10
COC(=O)c1cccc(Nc2cc(C)n(-c3cccc(C(=O)OC)c3)c(=O)c2)c1 | -4 | 2 | -1 | 0 | 1 | -1 | . | . | . | . | .
CCOc1ccc(N2CC(C(=O)Nc3nnc(Cc4ccc(OC)cc4)s3)CC2=O)cc1 (centres undefined) | -2 | 65* | 9 | -8 | 15* | 33* | 7 | 4 | 2 | -9 | 3
CCOC(=O)[C@]12CCCC3=C1N(CCC3)C(=O)[C@@H](CC(=O)NCCCOC)C2 | -2 | 2 | -6 | 4 | 0 | -1 | . | . | . | . | .
NC(=O)c1sc2nc3c(c(-c4ccco4)c2c1N)CCC3 | 6 | 47* | 1 | 26* | 43* | 15* | -5 | -5 | 2 | -9 | 7 | TDP2 inh conf=1
O=C1CCCC(O)=C1N=Nc1ccc(C(=O)O)cc1 | -7 | 54* | -2 | -13 | 22* | 15* | 56* | 19* | 37* | -188 | 32*
CS(=O)(=O)N1CCN=C1SCc1ccc(Br)cc1 | 0 | -2 | -3 | 0 | 9 | -7 | . | . | . | . | .
CC(C)C1Nc2ccc(C(=O)O)cc2C2C=CCC21 (centres undefined) | -1 | 30* | -6 | 14 | 17* | 14* | 14 | 1 | 5 | -27 | 24*
CN(C)c1ccc2cc(S(=O)(=O)O)cc(O)c2c1 | -12 | 83* | 0 | 55* | 84* | 45* | 29* | 6 | 52* | -186 | 31* | TDP2 inh conf=13
COc1ccccc1-n1c(SCC(=O)N2CCCCC2)nc(O)c(Cc2ccccc2)c1=O | 10 | 1 | 8 | 1 | -5 | 3 | . | . | . | . | .
C=C(C)C(=O)Nc1cccc(C2=NOC3(C2)C[C@@H](C(N)=O)N(C(=O)/C=C/C=C/C)C3)c1 (some centres undefined) | 0 | 79* | -6 | 7 | 18* | 47* | 88* | 60* | 41* | -205 | 19*
Oc1cccc(CN2CCOCC2)c1O | 4 | 85* | -3 | 5 | 78* | 45* | 6 | 5 | 11* | -40 | 35*
CCN(CC)CCCNc1nc2ccccc2c2[nH]c3ccc(OC)cc3c12 | 3 | 85* | 2 | -8 | 19* | 91* | 96* | 109* | 2 | -9 | 34*
COC(=O)c1cc(O)cc(OC)c1Oc1cc(C)cc(O)c1C(=O)O | -8 | 29* | -1 | -15 | 19* | 14* | 56* | 30* | 40* | -202 | 58*
CCOC(=O)C1Nc2ccc(C(=O)O)cc2C2C=CCC12 (centres undefined) | 2 | 72* | -5 | 20 | 67* | 27* | 48* | 11 | 45* | -162 | 60*
CCNC(=O)N1CCN(c2ccc(N3CCN(Cc4ccccc4)[C@H](C)C3)c(C)c2)[C@H](C)C1 | 9 | -1 | 0 | 0 | 1 | -2 | . | . | . | . | .

Screens (PubChem)
